Experimental findings from ChEMBL document CHEMBL3525967, “In vitro glucuronidation of the antibacterial triclocarban and its oxidative metabolites” (Drug Metab Dispos, 2012) are described below.

A short description of data set [1]: Drug metabolism in microsomes (unknown origin) assessed as retention time treated with 10 uM triclocarban by LC-UV-MS method. It is filed as ADME, Microsome.
Data set [2] is described as follows: Drug level in Swiss webster mouse urine treated with triclocarban at 5 mg/kg, po by LC-MS analysis. Format: ADME, organism-based. Set-up: dose 5 mg/kg, route oral. The following applies: in vivo. In a few lines: (§1)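 TCC given by oral gavage as 1 mg/mL in 20/80 DMSO/PEG400, at 1 mg/kg (rats) or 5 mg/kg (mice). Animals in metabolic cages (mice two per cage, rats singly), blank urine taken 24 h before dosing. Urine collected 0-24 h and 24-48 h and analysed by online-LC-MS.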

Data set [3] relates to Liver microsome. The data set can be described thus: Drug metabolism in Sprague-Dawley rat liver microsomes assessed as retention time treated with 6-hydroxy-triclocarban by LC-UV-MS method in presence of UDPGA. It is filed as ADME. A general note: Liver microsomes are a subcellular fraction often used to study metabolism.
The nature of data set [4]: Drug level in Sprague-Dawley rat urine treated with triclocarban at 1 mg/kg, po by LC-MS analysis. Set-up: dose 1 mg/kg, route oral. The following applies: in vivo. Format: ADME, organism-based. In a few lines: as §1
The nature of data set [5]: Drug excretion in human urine assessed as retention time treated with triclocarban by LC-UV-MS method. Format: ADME.
The nature of data set [6]: Drug level in human kidney microsomes treated with triclocarban incubated for 5 mins prior to UDPGA addition measured after 30 mins by LC-UV-ESI-MS/MS analysis. It is filed as ADME. Conditions: 0.5 h. In a few lines: (§2)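 Microsomes or Sf-9 Supersomes (5 µg protein in 200 µL 100 mM potassium phosphate pH 7.4) pre-treated with alamethicin on ice 15 min; substrate 10 µM final (2% DMSO), MgCl2 and saccharolactone 10 mM each; 5 min preincubation at 37 °C, then UDPGA to start. Samples taken at 5, 10, 15, 30 min (or 2, 5, 10, 15 min) into ACN with internal standard; LC-UV-ESI-MS/MS.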

In data set [7] the test system is Liver. The data set can be described thus: Drug level in B6C3F1 mouse liver microsomes treated with triclocarban incubated for 5 mins prior to UDPGA addition measured after 30 mins by LC-UV-ESI-MS/MS analysis. It is filed as ADME. Conditions: 0.5 h. In a few lines:
as §2

A short description of data set [8]: Drug level in cynomolgus monkey liver microsomes treated with triclocarban incubated for 5 mins prior to UDPGA addition measured after 30 mins by LC-UV-ESI-MS/MS analysis. Format: ADME, Macaca fascicularis. The following applies: 0.5 h. In a few lines: as §2
In data set [9] the test system is Liver microsome. The data set can be described thus: Drug level in human liver microsomes treated with triclocarban incubated for 5 mins prior to UDPGA addition measured after 30 mins by LC-UV-ESI-MS/MS analysis. It is filed as ADME. The following applies: 0.5 h. In a few lines: as §2
For data set [10], the target named is T1, UDP-glucuronosyltransferase 1A9 (Homo sapiens, UniProt O60656).
T1 sequence (O60656 whole entry): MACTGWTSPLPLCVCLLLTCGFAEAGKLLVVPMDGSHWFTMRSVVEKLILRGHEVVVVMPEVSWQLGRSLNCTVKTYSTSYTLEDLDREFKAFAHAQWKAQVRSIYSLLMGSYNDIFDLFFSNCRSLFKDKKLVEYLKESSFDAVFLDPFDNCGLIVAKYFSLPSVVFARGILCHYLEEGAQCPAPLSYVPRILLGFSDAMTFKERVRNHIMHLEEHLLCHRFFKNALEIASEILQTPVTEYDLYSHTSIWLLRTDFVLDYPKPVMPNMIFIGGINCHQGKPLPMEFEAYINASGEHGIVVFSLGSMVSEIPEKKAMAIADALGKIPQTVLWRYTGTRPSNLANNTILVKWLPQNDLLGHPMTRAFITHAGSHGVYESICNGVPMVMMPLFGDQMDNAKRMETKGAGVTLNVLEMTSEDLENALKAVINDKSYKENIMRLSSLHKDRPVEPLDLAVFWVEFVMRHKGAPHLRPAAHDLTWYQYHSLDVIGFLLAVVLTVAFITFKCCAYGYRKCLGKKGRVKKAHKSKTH
The data set can be described thus: Activity of human UGT1A9 expressed in baculovirus infected insect sf9 cells assessed as enzyme-mediated drug metabolism treated with triclocarban incubated for 5 mins prior to UDPGA addition measured after 30 mins by LC-ESI-MS analysis. The following applies: sf9, 0.5 h. It is filed as ADME. In a few lines:
as §2

Take `O=C(Nc1ccc(Cl)c(Cl)c1)Nc1ccc(Cl)cc1OS(=O)(=O)O`: in data set [1], the Retention_time is 3.46 min.
Regarding `O=C(Nc1ccc(Cl)cc1)Nc1cc(Cl)c(Cl)cc1OC1O[C@H](C(=O)O)[C@@H](O)[C@H](O)[C@H]1O` (stereo not given in full), the Drug metabolism entry in data set [2] and in data set [4] was “metabolite_detected” throughout. In data set [3], the Retention_time stood at 2.51 min.
Regarding `O=C(Nc1ccc(Cl)cc1)Nc1ccc(Cl)cc1`, the Retention_time in [1] came to 4.36 min.
On to `O=C(Nc1ccc(Cl)c(Cl)c1)Nc1ccc(Cl)c(OC2O[C@H](C(=O)O)[C@@H](O)[C@H](O)[C@H]2O)c1` (stereo not given in full), for which the Drug metabolism entry in [2] and in [4] was “metabolite_detected” each time. The Retention_time in [3] is reported as 2.26 min.
As for `O=C(Nc1ccc(Cl)c(Cl)c1)Nc1ccc(Cl)cc1OC1O[C@H](C(=O)O)[C@@H](O)[C@H](O)[C@H]1O` (stereo not given in full), the Drug metabolism entry in [2] and in [4] was “metabolite_detected” in each case. In addition, the Retention_time in [1] worked out at 2.5 min.
Turning to `O=C(O)[C@H]1OC(N(C(=O)Nc2ccc(Cl)c(Cl)c2)c2ccc(Cl)cc2)[C@H](O)[C@@H](O)[C@@H]1O` (stereo not given in full), the Retention_time in data set [5] came to 2.07 min. The Drug metabolism result in data set [2], in data set [6], in data set [7], in data set [8], in [9] and in [10] was “metabolite_detected” throughout.
On to `O=C(O)[C@H]1OC(N(C(=O)Nc2ccc(Cl)cc2)c2ccc(Cl)c(Cl)c2)[C@H](O)[C@@H](O)[C@@H]1O` (stereo not given in full), for which the Retention_time in data set [5] is 1.97 min. The Drug metabolism entry in data set [2], in [6], in [7], in data set [8], in data set [9] and in data set [10] was “metabolite_detected” each time.
